For eleven compounds, EC50, EC90 and CC50 results are on record in ChEMBL document CHEMBL3351712, “Synthesis and antiviral evaluation of 2-amino-6-carbamoylpurine dioxolane nucleoside derivatives and their phosphoramidates prodrugs” (Bioorg Med Chem, 2014).

The subject of one data set is Hepatitis B virus. Put plainly: Antiviral activity against Hepatitis B virus. In kind it is functional, organism-based. Put shortly:
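Anti-HBV activity measured in HepG2 cells.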

In another data set the test system is Vero. Put plainly: (§1) Cytotoxicity against african green monkey Vero cells. The settings on record: chlorocebus sabaeus, vero. In kind it is cell-based.
In a further data set the test system is PBMC. Put plainly: (§2) Cytotoxicity against human PBMC. In kind it is cell-based. The settings on record: pbmc.
For the next data set, the system named is HepG2. As to the kind of experiment: Cytotoxicity against human HepG2 cells. The format is functional.
Data set [1] concerns Human immunodeficiency virus 1. Put plainly: Antiviral activity against HIV1. In kind it is functional, organism-based. The essentials: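 Antiviral assay run in primary human lymphocytes.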
The subject of a further data set is CCRF-CEM. Put plainly: Cytotoxicity against human CEM cell. The format is functional.
Data set [2] is described as follows: as §2. As to conditions: PBMC (peripheral blood mononuclear cells). In kind it is cell-based.
Data set [3] can be described thus: as §1. The settings on record: chlorocebus sabaeus, Vero cells. In kind it is cell-based.

Turning to `CCCC(=O)Nc1nc(N)nc2c1ncn2[C@H]1CO[C@@H](CO)O1`, the EC50 in the data set with Hepatitis B virus is greater than 10 µM; in data set [1] it was 9.2 µM. Further, the EC90 in the data set with Hepatitis B virus is greater than 10 µM; in data set [1], 38 µM. Further, the CC50 in the data set with Vero, in the data set with PBMC, with HepG2 and in the data set with CCRF-CEM was greater than 100 µM in each case.

Turning to `Cc1cn([C@H]2C[C@H](N=[N+]=[N-])[C@@H](CO)O2)c(=O)[nH]c1=O` [ZIDOVUDINE], the EC50 in the data set with Hepatitis B virus is greater than 10 µM; in data set [1] it was 0.0037 µM. Also, the figures for the EC90 (in the data set on Hepatitis B virus; in data set [1]) were greater than 10 µM and 0.047 µM, respectively. Moreover, the CC50 in the data set with Vero was 56 µM; in data set [2], greater than 100 µM; in the data set on HepG2 it was greater than 100 µM; in the data set on CCRF-CEM, 14 µM.

In the case of `CCCCCCCC(=O)Nc1nc(N)nc2c1ncn2[C@H]1CO[C@@H](CO)O1`, the figures for the EC50 (in the data set with Hepatitis B virus; in data set [1]) were greater than 10 µM and 21 µM, respectively. Also, the EC90 in the data set with Hepatitis B virus is greater than 10 µM; in data set [1], 56 µM. Also, the cytotoxic concentration (CC50) in the data set on Vero, with PBMC, with HepG2 and in the data set on CCRF-CEM was greater than 100 µM in each case.

As to `CCCCCCCCCCCCCC(=O)Nc1nc(N)nc2c1ncn2[C@H]1CO[C@@H](CO)O1`, the EC50 in the data set on Hepatitis B virus is greater than 10 µM; in data set [1], 6.5 µM. Also, the EC90 with Hepatitis B virus was greater than 10 µM; in data set [1] it was 27 µM. The half-maximal cytotoxic concentration (CC50) with Vero was 7.7 µM; with PBMC, greater than 100 µM; in the data set with HepG2 it was 56 µM; with CCRF-CEM it was 4.6 µM.

With `Nc1nc(N)c2ncn([C@H]3CO[C@@H](CO)O3)c2n1` [AMDOXOVIR], the 50% effective concentration (EC50) in the data set on Hepatitis B virus came out at 12 µM; in data set [1], 0.45 µM. Moreover, the values for the EC90 (with Hepatitis B virus; in data set [1]) were greater than 100 µM and 7.6 µM, respectively. The CC50 in the data set on Vero, with PBMC, in the data set on HepG2 and in the data set on CCRF-CEM was greater than 100 µM in each case.

Consider `CCCCCC(=O)Nc1nc(N)nc2c1ncn2[C@H]1CO[C@@H](CO)O1`, for which the concentration giving a half-maximal response (EC50) was greater than 10 µM in the data set with Hepatitis B virus and 34 µM in data set [1]. In addition, the values for the EC90 (in the data set with Hepatitis B virus; in data set [1]) were greater than 10 µM and greater than 100 µM, respectively. Besides, the CC50 in the data set on Vero, in the data set with PBMC, with HepG2 and with CCRF-CEM was greater than 100 µM in each case.

On to `CCCCCCCCCCCCCCCC(=O)Nc1nc(N)nc2c1ncn2[C@H]1CO[C@@H](CO)O1`, for which the EC50 was greater than 10 µM with Hepatitis B virus and 1.2 µM in data set [1]. For the same compound, the EC90 is greater than 10 µM in the data set on Hepatitis B virus and 6 µM in data set [1]. Moreover, the CC50 with Vero is 90 µM; in the data set on PBMC, greater than 100 µM; with HepG2 it was greater than 100 µM; with CCRF-CEM, greater than 100 µM.

Consider `CCCCCCCC/C=C\CCCCCCCC(=O)Nc1nc(N)nc2c1ncn2[C@H]1CO[C@@H](CO)O1`, for which the concentration for a half-maximal effect (EC50) in the data set with Hepatitis B virus was greater than 10 µM; in data set [1], 3.5 µM. Besides, the concentration for an effect of 90% (EC90) with Hepatitis B virus is greater than 10 µM; in data set [1] it was 13 µM. The CC50 was 19 µM in data set [3], 76 µM in data set [2], 11 µM in the data set with HepG2 and 13 µM with CCRF-CEM.

For `CC(=O)Nc1nc(N)nc2c1ncn2[C@H]1CO[C@@H](CO)O1`, the EC50 with Hepatitis B virus was greater than 10 µM; in data set [1], 0.56 µM. Besides, the figures for the EC90 (in the data set with Hepatitis B virus; in data set [1]) were greater than 10 µM and 12 µM, respectively. Besides, the CC50 in the data set with Vero, with PBMC, with HepG2 and with CCRF-CEM was greater than 100 µM in each case.

For `CCCCCCCCCCCC(=O)Nc1nc(N)nc2c1ncn2[C@H]1CO[C@@H](CO)O1`, the results for the half-maximal effective concentration (EC50) (with Hepatitis B virus; in data set [1]) were greater than 10 µM and 3.6 µM, respectively. Besides, the EC90 in the data set with Hepatitis B virus is greater than 10 µM; in data set [1] it was 18 µM. The CC50 in the data set on Vero is 53 µM; in the data set on PBMC it was 60 µM; in the data set on HepG2, greater than 100 µM; in the data set with CCRF-CEM, 13 µM.

`CCCCCCCCCC(=O)Nc1nc(N)nc2c1ncn2[C@H]1CO[C@@H](CO)O1`: the results for the EC50 (with Hepatitis B virus; in data set [1]) were greater than 10 µM and 26 µM, respectively. Besides, the EC90 with Hepatitis B virus is greater than 10 µM; in data set [1], 65 µM. Further, the half-maximal cytotoxic concentration (CC50) with Vero was greater than 100 µM; in the data set on PBMC it was greater than 100 µM; in the data set on HepG2, greater than 100 µM; with CCRF-CEM it was 65 µM.
